According to ChEMBL document CHEMBL1159017, “Akuammine and dihydroakuammine, two indolomonoterpene alkaloids displaying affinity for opioid receptors” (J Nat Prod, 1992):
pIC50: −log10 of the molar value.

What was measured:
[1] = Displacement of [3H]U69593 from kappa opioid receptor in guinea pig cerebellum membrane; type: cell membranes, Cavia porcellus
Summary of the method: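 Guinea pig cerebellum homogenate incubated with 1.5 nM [3H]-U 69593 for 60 min at 20°. Rapid filtration, then beta-scintillation counting. Specific binding defined with 10^-5 M U50488H (>70%). IC50, the molar concentration giving half-maximal displacement, derived from displacement curves.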

[2] = molecular target: Delta-type opioid receptor (Rattus norvegicus, UniProt P33533); experiment: Displacement of [3H]pCl-DPDP from delta opioid receptor in rat central nervous system membrane; type: tissue-based
Summary of the method: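 Rat CNS membranes incubated with 1 nM [3H]-pCl-DPDP-enkephalin for 270 min at 20°. Bound and free ligand separated by rapid filtration; radioactivity counted by beta scintillation. Nonspecific binding set with 10^-5 M unlabelled DPDP-enkephalin (specific >70%). IC50 (half-maximal displacement, molar) obtained from displacement curves.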

Mu-type opioid receptor = Mu-type opioid receptor (Rattus norvegicus, UniProt P33535); experiment: Displacement of [3H]DAMGO from mu opioid receptor in rat central nervous system membrane; type: tissue-based
Summary of the method: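 Rat CNS membranes incubated with 1 nM [3H]-DAGO for 60 min at 20°. Bound and free radioligand separated by rapid filtration, then beta-scintillation counting. Specific binding defined with 10^-5 M unlabelled DAGO (>70%). IC50 (molar concentration giving half-maximal displacement) calculated from displacement curves.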

Chain of Delta-type opioid receptor (P33533 whole entry): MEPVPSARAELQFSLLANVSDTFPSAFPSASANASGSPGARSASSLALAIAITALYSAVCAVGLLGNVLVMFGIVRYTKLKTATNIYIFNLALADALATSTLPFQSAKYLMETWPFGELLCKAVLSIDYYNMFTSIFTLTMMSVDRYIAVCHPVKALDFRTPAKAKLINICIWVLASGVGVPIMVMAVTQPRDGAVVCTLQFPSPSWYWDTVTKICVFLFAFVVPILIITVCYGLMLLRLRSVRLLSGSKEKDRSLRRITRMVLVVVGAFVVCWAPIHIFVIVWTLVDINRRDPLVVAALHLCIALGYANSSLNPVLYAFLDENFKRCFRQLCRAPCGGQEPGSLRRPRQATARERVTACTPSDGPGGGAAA
Chain of Mu-type opioid receptor (P33535 whole entry): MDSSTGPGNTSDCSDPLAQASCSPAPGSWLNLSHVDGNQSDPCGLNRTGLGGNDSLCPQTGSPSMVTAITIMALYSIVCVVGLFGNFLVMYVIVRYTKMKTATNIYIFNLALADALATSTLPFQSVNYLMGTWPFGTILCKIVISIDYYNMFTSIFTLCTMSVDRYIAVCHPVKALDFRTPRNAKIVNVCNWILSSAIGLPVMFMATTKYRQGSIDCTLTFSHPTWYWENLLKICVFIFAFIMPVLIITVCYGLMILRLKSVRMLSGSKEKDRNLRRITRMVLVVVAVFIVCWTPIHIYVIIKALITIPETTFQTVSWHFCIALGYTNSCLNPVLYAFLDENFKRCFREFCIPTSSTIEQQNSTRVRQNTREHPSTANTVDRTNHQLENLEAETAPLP

Row | Structure (SMILES) | pIC50 [1] | pIC50 [2] | pIC50 (Mu-type opioid receptor)
1 | CN1CC[C@@]2(C)c3cc(O)ccc3N(C)[C@@H]12 | 6.52 | 5.00 | 6.52
2 | C/C=C1/CN2CC[C@@]34c5cc(O)ccc5N(C)[C@]35OC[C@@]4(C(=O)OC)[C@@H]1C[C@H]25 [AKUAMMINE] | 5.40 | 4.70 | 
3 | C/C=C1/CN2CC[C@@]34c5cc(O)ccc5N(C)[C@@]23CC[C@H]1[C@@]4(CO)C(=O)OC [DIHYDROAKUAMMINE] | 4.70 | < 4.00 | 5.22
